{"source": "paper PMC10189352", "about": "(Molecular Therapy. Nucleic Acids, 2023)", "key": {"AsPC-1 cells": {"system": "AsPC-1 cells", "assay": "Colony formation of adherent cancer cells", "type": "cell-based, human", "conditions": "dose-dependent; after 5 days of treatment"}, "Hexim1 mRNA": {"system": "Hexim1 mRNA", "assay": "RT-qPCR of Hexim1 in murine AML cells", "type": "cell-based", "conditions": "6 h treatment"}, "c-Kit surface expression": {"system": "c-Kit surface expression", "assay": "Flow cytometric analysis of c-Kit in murine AML cells", "type": "cell-based", "conditions": "48 h, flow cytometry"}, "[1]": {"system": "murine AML cells expressing Myc cDNA", "assay": "Ectopic Myc cDNA expression rescue in murine AML cells", "type": "cell-based", "conditions": "murine AML cells transduced with Myc cDNA MSCV retrovirus"}, "[2]": {"system": "human leukemia cell lines", "assay": "Proliferation assay of human leukemia cell lines", "type": "cell-based", "conditions": "48 h, normalized to DMSO-treated cells", "procedure,_shortened": "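Human leukemia cell lines were grown with test compound. Proliferation rate was normalised to DMSO-treated cells; n = 3, mean ± SEM.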"}, "PDA organoids": {"system": "PDA organoids", "assay": "PDA organoid growth", "type": "cell-based, mouse", "conditions": "24, 48, and 72 h, light microscopy; CellTiter Glo-3D", "procedure,_shortened": "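PDA organoids were treated with test compound or DMSO and imaged by light microscopy at 24, 48 and 72 h. Growth was quantified with CellTiter-Glo 3D. Data are shown as mean ± SEM, and p-values came from Student's t test.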"}, "MYC": {"system": "MYC", "assay": "Western blot of MYC protein in murine AML cells", "type": "cell-based", "conditions": "murine MLL-AF9, Nras^G12D AML cells, 6 h, RVX-208 1 μM, OTX-015 1 μM, candidates 10 μM", "procedure,_shortened": "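Whole-cell lysates were prepared after the 6 h treatment and probed for MYC by western blot. DMSO-treated cells were the vehicle control.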"}, "SW-480 cells": {"system": "SW-480 cells", "assay": "Colony formation of adherent cancer cells", "type": "cell-based, human", "conditions": "dose-dependent; after 5 days of treatment"}, "[3]": {"system": "BRD4 occupancy at e1-e5 Myc enhancers", "assay": "BRD4 ChIP-qPCR at Myc enhancers in murine AML cells", "type": "cell-based"}, "[4]": {"system": "MLL-AF9;Nras^G12D AML cells", "assay": "Propidium iodide staining of murine AML cells", "type": "cell-based", "conditions": "48 h (Figure 3D)"}, "human AML cells": {"system": "human AML cells", "assay": "Methylcellulose-based colony formation of human AML cells", "type": "cell-based", "conditions": "semi-solid methylcellulose (Figure 3E)"}, "[5]": {"system": "murine AML cells (MLL-AF9; Nras^G12D)", "assay": "RNA-seq and GSEA in murine AML cells", "type": "cell-based", "conditions": "RNA-seq; for mRNA levels of JQ1-rapid target genes (n = 50): relative to DMSO"}, "[6]": {"system": "BD2 vs BD1 of BET proteins", "conditions": "approximately; cited from earlier work"}, "[7]": {"system": "RNA polymerase II chromatin occupancy", "assay": "RNA Pol II ChIP-seq in murine AML cells", "type": "cell-based", "conditions": "BRD4-occupied sites"}, "BRD4 chromatin occupancy": {"system": "BRD4 chromatin occupancy", "assay": "BRD4 ChIP-seq in murine AML cells", "type": "cell-based", "conditions": "regions enriched with H3K27ac"}}, "data": [{"smiles": "Cc1sc2c(c1C)C(c1ccc(Cl)cc1)=N[C@@H](CC(=O)Nc1ccc(O)cc1)c1nnc(C)n1-2", "note": "[OTX-015, birabresib]", "values": [{"measurement": "clonogenic growth of AsPC-1 cells", "setting": "AsPC-1 cells", "value": "markedly inhibit clonogenic growth"}, {"measurement": "increase of Hexim1 mRNA expression", "setting": "Hexim1 mRNA", "value": "> 20", "unit": "fold"}, {"measurement": "c-Kit surface expression", "setting": "c-Kit surface expression", "value": "downregulated c-Kit"}, {"measurement": "effect of ectopic Myc expression on drug sensitivity", "setting": "[1]", "value": "ectopic Myc expression conferred resistance"}, {"measurement": "anti-proliferative activity in K562, NOMO-1, JURKAT, and HL-60", "setting": "[2]", "value": "minimal sensitivity"}, {"measurement": "anti-proliferative activity in MV4-11, KASUMI-1, MOLM-13, and THP-1", "setting": "[2]", "value": "broad growth-suppressive effect"}, {"measurement": "PDA organoid growth", "setting": "PDA organoids", "value": "attenuated PDA organoid growth"}, {"measurement": "MYC protein expression", "setting": "MYC", "value": "downregulated MYC protein levels"}, {"measurement": "clonogenic growth of SW-480 cells", "setting": "SW-480 cells", "value": "markedly inhibit clonogenic growth"}, {"measurement": "BRD4 occupancy at e1-e5 Myc enhancers", "setting": "[3]", "value": "impaired the occupancy of BRD4 at the e1-e5 Myc enhancers"}, {"measurement": "proliferation of leukemia cells", "setting": "[4]", "value": "inhibited the proliferation of leukemia cells"}, {"measurement": "ability to form colonies on methylcellulose", "setting": "human AML cells", "value": "substantially suppressed"}, {"measurement": "LSC signature genes (GSEA)", "setting": "[5]", "value": "significantly suppressed the LSC signature genes"}, {"measurement": "mRNA levels of JQ1-rapid target genes (n = 50)", "setting": "[5]", "value": "strongly downregulated all JQ1-rapid targets"}, {"measurement": "expression of genes close to the BBC1115-sensitive 330 regions (GSEA)", "setting": "[5]; vs DMSO", "value": "significantly downregulated"}]}, {"smiles": "COc1cc(OC)c2c(=O)[nH]c(-c3cc(C)c(OCCO)c(C)c3)nc2c1", "note": "[RVX-208, apabetalone]", "values": [{"measurement": "stronger binding affinity toward BD2 than BD1", "setting": "[6]", "value": "10- to 100 fold"}, {"measurement": "RNA Pol II chromatin binding (ChIP-seq)", "setting": "[7]", "value": "negligible"}, {"measurement": "PDA organoid growth", "setting": "PDA organoids", "value": "but not RVX-208, attenuated PDA organoid growth"}, {"measurement": "MYC protein expression", "setting": "MYC", "value": "only modestly affected MYC protein expression"}, {"measurement": "BRD4 chromatin occupancy (ChIP-seq)", "setting": "BRD4 chromatin occupancy", "value": "negligible"}, {"measurement": "BRD4 occupancy at e1-e5 Myc enhancers", "setting": "[3]", "value": "negligible effect on the BRD4 occupancy at e1-e5"}, {"measurement": "LSC signature genes (GSEA)", "setting": "[5]", "value": "insignificant"}, {"measurement": "mRNA levels of JQ1-rapid target genes (n = 50)", "setting": "[5]", "value": "downregulated some but not all JQ1-rapid targets"}]}]}
